Measured values: ChEMBL document CHEMBL4138173, “Molecular docking, design, synthesis and antifungal activity study of novel triazole derivatives” (2018)
Values after ≈ are worked out from the molar mass of the structure shown. Active and inactive are the calls of the source. No cut-off for these calls is given here.

Experiments:
[1] = tested on: Candida albicans; experiment: Antifungal activity against Candida albicans SC5314 after 24 hrs; assay type: functional; settings: SC5314, 24 h
Method in brief: (§1)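 Broth dilution MIC per NCCLS recommendations. Compounds were dissolved in DMSO in growth medium, then inoculated and incubated at 35 °C, with growth read at 24 h for C. albicans. MIC80 is the first well showing about 80% growth reduction versus the drug-free well. Values are the mean of three replicate tests.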

[2] = tested on: Aspergillus fumigatus; experiment: Antifungal activity against Aspergillus fumigatus after 5 to 7 days; assay type: functional
Method in brief: (§2)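 Filamentous fungi were tested by broth dilution following NCCLS recommendations. Compounds were dissolved in DMSO in growth medium, inoculated and incubated at 35 °C, with MIC80 read after 5–7 days. MIC80 is the first well with approximately 80% growth reduction relative to the drug-free well. Results are the mean of three replicates.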

[3] = tested on: Cryptococcus neoformans; experiment: Antifungal activity against Cryptococcus neoformans after 72 hrs; assay type: functional
Method in brief: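 NCCLS-based broth dilution against C. neoformans. Test agents were in DMSO in growth medium, inoculated and held at 35 °C, and MIC80 was read at 72 h. MIC80 is the first well with roughly 80% less growth than the drug-free well. Each value averages three replicate tests.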

[4] = tested on: Nakaseomyces glabratus; experiment: Antifungal activity against Candida glabrata after 5 to 7 days; assay type: functional
[5] = tested on: Pichia kudriavzevii; experiment: Antifungal activity against Candida krusei after 5 to 7 days; assay type: functional
Method in brief: (§3)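 MIC measured by broth dilution per NCCLS recommendations. Compounds were dissolved in DMSO in growth medium, inoculated and incubated at 35 °C. MIC80 is the first well with approximately 80% lower growth than the drug-free well. Values are the mean of three replicate tests.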

[6] = tested on: Candida tropicalis; experiment: Antifungal activity against Candida tropicalis after 24 hrs; assay type: functional; method in brief: as §3
[7] = tested on: Nannizzia gypsea; experiment: Antifungal activity against Microsporum gypseum after 5 to 7 days; assay type: functional; method in brief: as §2
[8] = tested on: Trichophyton rubrum; experiment: Antifungal activity against Trichophyton rubrum after 5 to 7 days; assay type: functional
Method in brief: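 Broth dilution per NCCLS recommendations against an ATCC strain; compounds dissolved in DMSO in growth medium; incubated at 35 °C. MIC80 is the first well with about 80% growth reduction versus the drug-free well, read at 5–7 days for filamentous fungi. Values are the mean of three replicate tests.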

[9] = tested on: Candida parapsilosis; experiment: Antifungal activity against Candida parapsilosis after 5 to 7 days; assay type: functional; settings: Lodderomyces parapsilosis
[10] = tested on: Candida albicans; experiment: Antifungal activity against Candida albicans SCY0109 after 24 hrs; assay type: functional; settings: SCY0109, 24 h; method in brief: as §1
[11] = tested on: Candida albicans; experiment: Antifungal activity against Candida albicans SC5314 infected in ICR mouse assessed as increase in host survival at 1 mg/kg, po qd for 7 days starting from 2 hrs post infection measured up to 20 days; assay type: functional, organism-based
Method in brief: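 Male ICR mice (18–22 g, ten per group) were immunosuppressed with intraperitoneal cyclophosphamide 100 mg/kg once daily for 3 days. They were then infected with 0.4 ml of […] C. albicans SC5314. Oral dosing in 0.5% carboxymethylcellulose suspension began 2 h post-infection, with vehicle-only controls. Read-out was mean survival days over 20 days.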

SMILES | MIC80 [1] [µg/mL] | MIC80 [2] [µg/mL] | MIC80 [3] [µg/mL] | further results
C[C@@H](n1cc(-c2cccnc2)nn1)[C@](O)(Cn1cncn1)c1ccc(F)cc1F | 0.5 (≈ 1.26 µM) | > 64 | 1 (≈ 2.52 µM) | –
CCN[C@H](C)[C@](O)(Cn1cncn1)c1ccc(F)cc1F | 0.5 (≈ 1.69 µM) | 32 (≈ 108 µM) | 0.5 (≈ 1.69 µM) | –
C[C@@H](NCc1ccc(Br)cc1)[C@](O)(Cn1cncn1)c1ccc(F)cc1F | 0.0156 (≈ 0.0357 µM) | 0.5 (≈ 1.14 µM) | 0.125 (≈ 0.286 µM) | –
Cc1ccc(CN(C2CC2)[C@H](C)[C@](O)(Cn2cncn2)c2ccc(F)cc2F)cc1 | 8 (≈ 19.4 µM) | > 64 | 5 (≈ 12.1 µM) | –
COc1ccc(-c2cn([C@H](C)[C@](O)(Cn3cncn3)c3ccc(F)cc3F)nn2)cc1 | 0.125 (≈ 0.293 µM) | > 64 | 0.0625 (≈ 0.147 µM) | –
C[C@@H](N(Cc1ccccc1)C1CC1)[C@](O)(Cn1cncn1)c1ccc(F)cc1F | 8 (≈ 20.1 µM) | 8 (≈ 20.1 µM) | 8 (≈ 20.1 µM) | –
C[C@@H](n1cc(-c2ccc(Br)cc2)nn1)[C@](O)(Cn1cncn1)c1ccc(F)cc1F | 0.25 (≈ 0.526 µM) | > 64 | 0.25 (≈ 0.526 µM) | –
CCN(C1CC1)[C@H](C)[C@](O)(Cn1cncn1)c1ccc(F)cc1F | 1 (≈ 2.97 µM) | > 64 | 1 (≈ 2.97 µM) | –
C[C@@H](NC1CC1)[C@](O)(Cn1cncn1)c1ccc(F)cc1F | 0.0156 (≈ 0.0506 µM) | 1 (≈ 3.24 µM) | 0.0156 (≈ 0.0506 µM) | MIC80 [4]: 0.0156 µg/mL (≈ 0.0506 µM); MIC80 [5]: 0.5 µg/mL (≈ 1.62 µM); MIC80 [6]: 0.5 µg/mL (≈ 1.62 µM); MIC80 [7]: 0.125 µg/mL (≈ 0.405 µM); MIC80 [8]: 0.0625 µg/mL (≈ 0.203 µM); MIC80 [9]: 0.25 µg/mL (≈ 0.811 µM); MIC80 [10]: 0.0078 µg/mL (≈ 0.0253 µM)
C[C@@H](NCc1ccccc1)[C@](O)(Cn1cncn1)c1ccc(F)cc1F | 0.0312 (≈ 0.0872 µM) | 1 (≈ 2.79 µM) | 0.125 (≈ 0.349 µM) | –
CC(C)N[C@H](C)[C@](O)(Cn1cncn1)c1ccc(F)cc1F | 0.25 (≈ 0.806 µM) | 16 (≈ 51.6 µM) | 0.25 (≈ 0.806 µM) | –
C[C@@H](N1CCOCC1)[C@](O)(Cn1cncn1)c1ccc(F)cc1F | 0.0312 (≈ 0.0924 µM) | 0.125 (≈ 0.369 µM) | 0.0156 (≈ 0.0461 µM) | MIC80 [4]: 0.0312 µg/mL (≈ 0.0924 µM); Activity [11]: Active; MIC80 [5]: 0.5 µg/mL (≈ 1.48 µM); MIC80 [6]: 0.5 µg/mL (≈ 1.48 µM); MIC80 [7]: 0.0625 µg/mL (≈ 0.185 µM); MIC80 [8]: 0.0625 µg/mL (≈ 0.185 µM); MIC80 [9]: 0.0625 µg/mL (≈ 0.185 µM); MIC80 [10]: 0.0156 µg/mL (≈ 0.0461 µM)
C[C@@H](n1cc(-c2cccc(Br)c2)nn1)[C@](O)(Cn1cncn1)c1ccc(F)cc1F | 0.5 (≈ 1.05 µM) | > 64 | 1 (≈ 2.1 µM) | –
C[C@@H](N(Cc1ccc(Cl)cc1)C1CC1)[C@](O)(Cn1cncn1)c1ccc(F)cc1F | 8 (≈ 18.5 µM) | > 64 | 4 (≈ 9.24 µM) | –

More lines, main results first:

MIC80 [1] [µg/mL] | MIC80 [2] [µg/mL] | MIC80 [3] [µg/mL] | SMILES | further results
1 (≈ 2.52 µM) | > 64 | 1 (≈ 2.52 µM) | C[C@@H](n1cc(-c2ccncc2)nn1)[C@](O)(Cn1cncn1)c1ccc(F)cc1F | –
0.25 (≈ 0.603 µM) | > 64 | 0.0625 (≈ 0.151 µM) | C[C@@H](n1cc(-c2cccc(F)c2)nn1)[C@](O)(Cn1cncn1)c1ccc(F)cc1F | –
0.125 (≈ 0.29 µM) | 32 (≈ 74.3 µM) | 0.0156 (≈ 0.0362 µM) | C[C@@H](n1cc(-c2ccc(Cl)cc2)nn1)[C@](O)(Cn1cncn1)c1ccc(F)cc1F | –
4 (≈ 8.84 µM) | > 64 | 8 (≈ 17.7 µM) | CCCCc1ccc(-c2cn([C@H](C)[C@](O)(Cn3cncn3)c3ccc(F)cc3F)nn2)cc1 | –
0.0625 (≈ 0.145 µM) | > 64 | 0.0625 (≈ 0.145 µM) | C[C@@H](n1cc(-c2cccc(Cl)c2)nn1)[C@](O)(Cn1cncn1)c1ccc(F)cc1F | –
0.0625 (≈ 0.173 µM) | 32 (≈ 88.8 µM) | 0.0625 (≈ 0.173 µM) | C[C@@H](n1cc(C2CC2)nn1)[C@](O)(Cn1cncn1)c1ccc(F)cc1F | –
0.0625 (≈ 0.155 µM) | 4 (≈ 9.94 µM) | 0.0625 (≈ 0.155 µM) | C[C@@H](n1cc(-c2ccsc2)nn1)[C@](O)(Cn1cncn1)c1ccc(F)cc1F | –
0.125 (≈ 0.403 µM) | 8 (≈ 25.8 µM) | 0.0625 (≈ 0.201 µM) | CCCN[C@H](C)[C@](O)(Cn1cncn1)c1ccc(F)cc1F | –
0.5 (≈ 1.22 µM) | > 64 | 1 (≈ 2.43 µM) | C[C@@H](n1cc(-c2cccc(N)c2)nn1)[C@](O)(Cn1cncn1)c1ccc(F)cc1F | –
